Experimental data published in ChEMBL document CHEMBL1137007, “Synthesis of 4-substituted pyrido[2,3-d]pyrimidin-4(1H)-one as analgesic and anti-inflammatory agents” (Bioorg Med Chem Lett, 2009).

Assays:
Rattus norvegicus [1] = assay: Antiinflammatory activity in rat assessed as inhibition of carrageenan-induced paw oedema at 10 mg/kg, po after 3 hrs; type: functional; design: scale not given: the % may be the effect or the level left
How it was run: (§1)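 Rats, six per group, were dosed orally (10 or 20 mg/kg, suspension in 1% carboxymethyl cellulose) before carrageenan paw injection. Paw volume was read by mercury-displacement plethysmography just before and 30 min, 1, 2 and 3 h after carrageenan. %inhibition = 100[1 − (a − x)/(b − y)], with the test group's pre/post volumes set against the vehicle control group's. Reported as mean ± SEM (n = 6) with ANOVA.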

Mus musculus [2] = assay: Analgesic activity in Wister albino mice at 10 mg/kg, po after 1 hr by tail-flick test
Mus musculus [3] = assay: Analgesic activity in Wister albino mice at 10 mg/kg, po after 3 hrs by tail-flick test
Rattus norvegicus [4] = assay: Antiinflammatory activity in rat assessed as inhibition of carrageenan-induced paw oedema at 20 mg/kg, po after 2 hrs; type: functional; design: scale not given: the % may be the effect or the level left; how it was run: as §1
Rattus norvegicus [5] = assay: Antiinflammatory activity in rat assessed as inhibition of carrageenan-induced paw oedema at 10 mg/kg, po after 2 hrs; type: functional; design: scale not given: the % may be the effect or the level left; how it was run: as §1
Rattus norvegicus [6] = assay: Toxicity in Wistar albino rat assessed as ulcer index at 20 mg/kg, ip administered once daily for 3 days; type: organism-based; design: dose 20 mg/kg, route intraperitoneal; conditions: in vivo, 72 h
How it was run: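 Wistar albino rats of either sex (150–200 g), six per group, housed at 25 °C, 45–55% RH, 12-h light/dark cycle and acclimatized one week. Dosing was intraperitoneal as a suspension in 10% v/v Tween-80, with a vehicle-only control group. Animals were fasted 36 h, then pylorus-ligated (Shay method) on day 4 and sacrificed 4 h later for ulcer index. Values are mean ± SEM (n = 6), analysed by one-way ANOVA.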

Mus musculus [7] = assay: Analgesic activity in Wister albino mice at 20 mg/kg, po after 1 hr by tail-flick test
Mus musculus [8] = assay: Analgesic activity in Wister albino mice at 20 mg/kg, po after 30 mins by tail-flick test
Mus musculus [9] = assay: Analgesic activity in Wister albino mice at 10 mg/kg, po after 30 mins by tail-flick test
Mus musculus [10] = assay: Analgesic activity in Wister albino mice at 10 mg/kg, po after 2 hrs by tail-flick test
Mus musculus [11] = assay: Analgesic activity in Wister albino mice at 20 mg/kg, po after 3 hrs by tail-flick test
Mus musculus [12] = assay: Analgesic activity in Wister albino mice at 20 mg/kg, po after 2 hrs by tail-flick test
Rattus norvegicus [13] = assay: Antiinflammatory activity in rat assessed as inhibition of carrageenan-induced paw oedema at 20 mg/kg, po after 3 hrs; type: functional; design: scale not given: the % may be the effect or the level left; how it was run: as §1
Rattus norvegicus [14] = assay: Antiinflammatory activity in rat assessed as inhibition of carrageenan-induced paw oedema at 10 mg/kg, po after 30 mins; type: functional; design: scale not given: the % may be the effect or the level left; how it was run: as §1
Rattus norvegicus [15] = assay: Antiinflammatory activity in rat assessed as inhibition of carrageenan-induced paw oedema at 20 mg/kg, po after 30 mins; type: functional; design: scale not given: the % may be the effect or the level left; how it was run: as §1
Rattus norvegicus [16] = assay: Antiinflammatory activity in rat assessed as inhibition of carrageenan-induced paw oedema at 10 mg/kg, po after 1 hr; type: functional; design: scale not given: the % may be the effect or the level left; how it was run: as §1
Rattus norvegicus [17] = assay: Antiinflammatory activity in rat assessed as inhibition of carrageenan-induced paw oedema at 20 mg/kg, po after 1 hr; type: functional; design: scale not given: the % may be the effect or the level left; how it was run: as §1

Compound | Activity (Rattus norvegicus [1]) | Activity (Mus musculus [2]) | Activity (Mus musculus [3]) | Activity (Rattus norvegicus [4]) | Activity (Rattus norvegicus [5]) | UI (Rattus norvegicus [6]) | Activity (Mus musculus [7]) | Activity (Mus musculus [8]) | Activity (Mus musculus [9]) | Activity (Mus musculus [10]) | Activity (Mus musculus [11]) | Activity (Mus musculus [12]) | Activity (Rattus norvegicus [13]) | Activity (Rattus norvegicus [14]) | Activity (Rattus norvegicus [15]) | Activity (Rattus norvegicus [16]) | Activity (Rattus norvegicus [17])
N=c1sc(=S)[nH]c2nc3[nH]c(=S)[nH]c(=O)c3c(-c3ccc(N4CCCCC4)cc3)c12 | 25% | 42% | 34% | 46% | 39% | 0.73 | 53% | 51% | 38% | 48% | 39% | 56% | 33% | 33% | 37% | 38% | 40%
Nc1ncnc2nc3[nH]c(=S)[nH]c(=O)c3c(-c3ccc(N4CCCCC4)cc3)c12 | 32% | 49% | 32% | 48% | 40% | 0.58 | 57% | 55% | 41% | 52% | 38% | 59% | 39% | 33% | 42% | 39% | 45%
N#Cc1c(N)nc2[nH]c(=S)[nH]c(=O)c2c1-c1ccc(N2CCOCC2)cc1 | 36% | 47% | 31% | 63% | 50% | 0.54 | 63% | 59% | 45% | 53% | 43% | 66% | 47% | 41% | 50% | 48% | 61%
CN1CCN(c2ccc(-c3c(C#N)c(N)nc4[nH]c(=S)[nH]c(=O)c34)cc2)CC1 | 31% | 60% | 44% | 60% | 46% | 0.51 | 68% | 67% | 53% | 64% | 52% | 72% | 37% | 39% | 48% | 40% | 55%
Nc1nc(=S)[nH]c2nc3[nH]c(=S)[nH]c(=O)c3c(-c3ccc(N4CCCCC4)cc3)c12 |  |  |  |  |  | 0.69 |  |  |  |  |  |  |  |  |  |  | 
O=c1[nH]cnc2nc3[nH]c(=S)[nH]c(=O)c3c(-c3ccc(N4CCCCC4)cc3)c12 | 27% | 36% | 33% | 44% | 38% | 0.89 | 50% | 40% | 32% | 45% | 39% | 55% | 32% | 30% | 35% | 34% | 41%
N=c1sc(=S)[nH]c2nc3[nH]c(=S)[nH]c(=O)c3c(-c3ccc(N4CCOCC4)cc3)c12 | 21% | 41% | 32% | 42% | 31% | 0.89 | 53% | 49% | 39% | 44% | 44% | 56% | 30% | 25% | 30% | 28% | 34%
O=C([O-])Cc1ccccc1Nc1c(Cl)cccc1Cl.[Na+] [DICLOFENAC SODIUM] | 33% | 43% | 33% | 60% | 39% | 1.65 | 55% | 46% | 37% | 45% | 39% | 62% | 42% | 32% | 45% | 38% | 52%
